# MrgX1 allo act: positive allosteric modulators of MrgX1, primary screen, HEK293 cells, Fluo-4 calcium flux. AID 588675, 2011. B-score at 10 µM. FDSS; active compounds read high. 310,000 compounds, 0.63% hits. Mas-related G-protein coupled receptor member X1 (Homo sapiens), Q96LB2;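 active means plate-corrected calcium response at least 3 library SD above typical, normal starting fluorescence, not activating the receptor alone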;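 further: compound read alongside a low EC10 to EC30 dose of BAM8-22 agonist; peak minus trough fluorescence over baseline measured at the second addition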
# Target sequence (Q96LB2 whole entry, looked up): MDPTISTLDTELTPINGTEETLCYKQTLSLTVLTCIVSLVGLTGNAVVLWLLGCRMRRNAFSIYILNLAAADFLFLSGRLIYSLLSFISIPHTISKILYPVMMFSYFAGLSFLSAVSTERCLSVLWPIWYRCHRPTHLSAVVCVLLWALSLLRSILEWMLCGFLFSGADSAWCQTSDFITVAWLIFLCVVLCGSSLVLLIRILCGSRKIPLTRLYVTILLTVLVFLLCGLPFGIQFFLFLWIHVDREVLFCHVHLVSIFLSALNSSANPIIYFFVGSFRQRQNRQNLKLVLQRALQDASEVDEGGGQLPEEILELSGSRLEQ
# MrgX1 antagonist: antagonists of human MrgX1 receptor, primary screen, HEK293 cells, Fluo-4 calcium flux; B-score at 10 µM; BAM8-22 antagonism; active compounds read low; 310,000 compounds, 1.3% hits; Mas-related G-protein coupled receptor member X1 (Homo sapiens), Q96LB2; AID 588676, 2011;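 active means calcium-response B-score plate-corrected more than 3 library SD below zero, starting fluorescence within 5 deviations, no agonist response on first addition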;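 further: peak minus trough fluorescence over baseline after final BAM8-22 challenge near maximal dose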
# MrgX1 ag: agonists of human MrgX1 receptor, primary screen, HEK293 cells, Fluo-4 calcium flux; Mas-related G-protein coupled receptor member X1 (Homo sapiens), Q96LB2; Fluo-4 calcium fluorescence, agonist mode; active compounds read high; B-score at 10 µM; 310,000 compounds, 0.44% hits; AID 588627, 2011;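 active means calcium response B-score plate-corrected fluorescence ratio at least 3 library SD, with starting fluorescence B-score inside 5 SD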
#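 System: HEK293 cells stably expressing human MrgX1 receptor; Dosing: test compound in the initial addition of three; Schedule: overnight plating, then 30 min 37 °C plus 30 min room-temperature dye loading; Detection: kinetic calcium dye fluorescence, Fluo-4 NW; Controls: per-plate positive and negative controls for Z′ factor.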
# RGS4 inh: RGS4 inhibitors, primary screen, cell-based, HEK293 M3R inducible RGS4, calcium flux. Regulator of G-protein signaling 4 (Homo sapiens), P49798. Fluo-4 calcium flux; active compounds read high; triggered by carbachol at its EC20. B-score at 10 µM. 310,000 compounds, 0.45% hits. AID 463165, 2010;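 active means B-score, a plate-corrected calcium signal, over three deviations above library mean, with baseline fluorescence within five deviations of library mean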;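 further: RGS4 expression induced by doxycycline in cells with stable M3 receptor; B-score is computed from the integrated fluorescence ratio over baseline after carbachol; higher B-score means a larger calcium signal and so more RGS4 inhibition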
# Target sequence (P49798 whole entry, looked up): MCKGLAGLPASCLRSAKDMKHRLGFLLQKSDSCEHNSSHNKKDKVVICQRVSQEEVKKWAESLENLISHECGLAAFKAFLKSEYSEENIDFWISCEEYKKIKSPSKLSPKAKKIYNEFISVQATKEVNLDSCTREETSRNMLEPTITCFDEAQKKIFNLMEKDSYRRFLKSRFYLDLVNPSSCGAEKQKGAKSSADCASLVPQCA
# RGS4 pot: RGS4 potentiators or activators, primary screen, cell-based, HEK293 M3R inducible RGS4, calcium flux; carbachol calcium flux Fluo4; active compounds read low; B-score at 10 µM; 310,000 compounds, 0.92% hits;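 active means B-score of the integrated calcium signal more than 4 SD below the library mean, with starting fluorescence not abnormally high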;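 further: negative B-score means reduced calcium response which marks RGS4 activation or potentiation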
#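 Detection: kinetic calcium fluorescence imaging with Fluo4-AM dye, 2 µM / Material: HEK293 cells with stable M3R and inducible RGS4 / Schedule: recording 10 s baseline at 1 Hz, 100 s post-agonist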
# MrgX1 ant reconf: MrgX1 receptor antagonists, duplicate retest, confirmation, HEK293 cells, Fluo-4 calcium flux; remaining BAM8-22 calcium response % of control (active compounds read low), % at 10 µM; BAM8-22 calcium flux; active compounds read low; 2,300 compounds, 19% hits; shares compounds with MrgX1 antagonist;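 active means remaining agonist calcium response no higher than 100% minus 3 SD of agonist-only control wells, with starting fluorescence near control levels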;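 further: agonist BAM8-22 given at a near maximal EC90 to ECmax level; peak minus minimum fluorescence divided by baseline after agonist addition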
# HEK293 Ca flux: nonspecific calcium signal in parental HEK293, confirmation, counter-screen for MrgX1 antagonist project, parental HEK293 cells, Fluo-4 calcium flux; shares compounds with MrgX1 antagonist; Fluo-4 calcium fluorescence, FDSS; fluorescence ratio F(max-min)/F0 at 10 µM; 4,000 compounds, 2% hits; AID 624111, 2012;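 active means duplicate-averaged calcium fluorescence ratio at least three times the standard deviation of buffer wells, a nonspecific response in parental cells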
# HEK293 Ca counter: calcium response in parental HEK293 cells, primary screen, counter-screen for MrgX1 allosteric activator project, cell-based, Fluo-4 calcium flux, duplicate; AID 624114, 2012; fluorescence ratio F(max-min)/F0 at 10 µM; Fluo-4 fluorescence ratio; active compounds read high; shares compounds with MrgX1 antagonist; 4,000 compounds, 0.4% hits;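 active means calcium fluorescence ratio, averaged over duplicates, at least 3 SD of the buffer-well ratio, meaning a nonspecific response in receptor-free cells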;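 further: untransfected parental HEK293 lacking MrgX1 used as counterscreen for MrgX1 allosteric activators; fluorescence change taken during the second addition on a kinetic imager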
# HEK293 Ca cntr2: calcium response in parental HEK293 cells, primary screen, counter-screen for MrgX1 agonist project, cell-based, Fluo-4 calcium flux, duplicate, agonist mode | shares compounds with MrgX1 antagonist | Fluo-4 calcium fluorescence (FDSS); active compounds read high | fluorescence ratio F(max-min)/F0 at 10 µM | 4,000 compounds, 8.7% hits | AID 624115, 2012;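 active means calcium fluorescence ratio at least three times the spread of buffer wells, meaning a non-specific response in parental cells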
# * marks the source's active call; other numbers are inactive results; i = inactive; nt = not tested or not shown. Compounds with a hit are over-represented: about 3.5% of the library has one in this group of screens.
SMILES,MrgX1 allo act,MrgX1 antagonist,MrgX1 ag,RGS4 inh,RGS4 pot,MrgX1 ant reconf,HEK293 Ca flux,HEK293 Ca counter,HEK293 Ca cntr2
Cn1nc(CC(=O)NC2CCCCCCCCCCC2)c2ccccc2c1=O,i,i,i,i,i,nt,nt,nt,nt
Cc1ccc(S(=O)(=O)N(C)Cc2ccc(-c3nnc4n3CCC4)cc2)cc1,i,i,i,i,i,nt,nt,nt,nt
CC1(C)C2CCC13CS(=O)(=O)N[C@@H]3C2 (stereo not given in full),i,-9.4*,i,i,i,i,i,i,i
CCNc1nc2c(c(=O)[nH]c(=O)n2C)n1CC(C)C,i,-4.59*,i,i,i,i,i,i,i
Cc1ccc(CSc2nnc(-c3ccncc3)n2CC2CCCO2)cc1 (stereo not given),i,i,i,i,i,nt,nt,nt,nt
C=CCSc1nc(N)c(C(=O)Nc2ccccc2OC)cc1C(=O)Nc1ccccc1,i,-5.88*,i,i,i,78.5%*,i,i,i
CCOc1cc(C(=O)NC(=S)Nc2nc(C)cc(C)n2)cc(OCC)c1OCC,i,i,i,i,i,nt,nt,nt,nt
Cc1nonc1C1CCCN1C(=O)c1cc(COc2ccc(F)cc2Cl)on1 (stereo not given),i,-8.77*,i,i,i,i,i,i,i
CN1c2ccccc2C(C)(C)C12CC(c1ccc(S(=O)(=O)N3CCCCC3)cc1)=NO2 (stereo not given),i,i,i,i,i,nt,nt,nt,nt
Cc1ccc2sc(NC(=O)CSc3nc(C)cc(C)c3C#N)nc2c1,i,-6.36*,i,i,i,i,i,i,i
Cn1c(=O)c2c(SCC(=O)N3CCCC3)nc(-c3ccccc3)nc2n(C)c1=O,i,-6.02*,i,i,i,i,i,i,i
CCCn1c(N)nc2ccccc21,i,-5.47*,i,i,i,i,i,i,i
COc1ccc(Cl)cc1-n1c(C)ccc1C,i,-8.4*,i,i,i,i,i,i,i
COc1ccccc1NC(=O)Cc1noc(CSc2nnc(N)s2)n1,i,-7.73*,i,i,i,i,i,i,i
COc1ccc(C(=O)N/N=C/c2c(CO)cnc(C)c2O)cc1,i,i,i,i,i,nt,nt,nt,nt
CCOc1cc(C(=O)Nn2cnnc2)cc(OCC)c1OCC,i,-4.58*,i,i,i,i,i,i,i
CC1(C)CC(CC(=O)O)(c2ccc(F)cc2)CCO1 (stereo not given),i,-6*,i,i,i,i,i,i,i
COc1cc(CNCc2cccs2)ccc1OCc1cccs1,i,i,i,i,i,nt,nt,nt,nt
O=[N+]([O-])c1ccccc1/C=N/N1CCN(c2ccc(Cl)cc2)CC1,i,i,i,i,i,nt,nt,nt,nt
COc1cccc(NC(=O)CN(C)C(=O)c2cc(-c3ccccc3)nc3ccccc23)c1,i,i,i,i,i,nt,nt,nt,nt
CCCOC(=O)C1C2C=C[C@]3(CN(CCc4ccccc4)C(=O)[C@H]13)O2 (stereo not given in full),i,i,i,i,i,nt,nt,nt,nt
COc1ccc(C2CC(C(F)(F)F)n3nc(C(=O)O)c(Cl)c3N2)cc1OC (stereo not given),i,-4.54*,i,i,i,i,i,i,i
c1ccc(CC2CCN(c3ncnc4sccc34)CC2)cc1,nt,nt,nt,i,i,nt,nt,nt,nt
CCc1cc2c(=O)[nH]c(N3CCCC3)nc2s1,i,i,i,i,i,nt,nt,nt,nt
C=C(C)COc1ccc(-c2nc(N)ncc2Oc2ccc(OC)cc2)c(O)c1,i,-4.62*,i,i,i,i,i,i,i
SMILES,MrgX1 allo act,MrgX1 antagonist,MrgX1 ag,RGS4 inh,RGS4 pot,MrgX1 ant reconf,HEK293 Ca flux,HEK293 Ca counter,HEK293 Ca cntr2
Nc1nc(CN2CCN(Cc3ccccc3)CC2)nc(Nc2ccc3c(c2)OCCO3)n1,i,i,i,i,i,nt,nt,nt,nt
COc1cc(OC)c(C2N(C)c3ccccc3N2C)cc1OC,i,i,i,i,i,nt,nt,nt,nt
COc1ccccc1NC(=O)N1CCC(NC(=O)C2CCCCC2)CC1,i,-8.22*,i,i,i,i,i,i,i
CCn1c(=O)c(CCC(=O)NCC2CCCO2)c(C)c2c(C)nn(-c3ccc(C)cc3)c21 (stereo not given),i,i,i,i,i,nt,nt,nt,nt
CCCCCOC(=O)Cn1c(=O)oc2ccccc21,i,i,i,i,i,nt,nt,nt,nt
CCN(CC)CCNc1ncnc2c1[nH]c1ccc(OC)cc12,i,i,i,i,i,nt,nt,nt,nt
O=C(COC(=O)c1ccc2c(=O)n3c(nc2c1)CCC3)Nc1ccc(OC(F)F)cc1,i,i,i,i,i,nt,nt,nt,nt
CCOc1ccc2ccccc2c1CNCCc1ccc(S(N)(=O)=O)cc1,i,-4.78*,i,i,i,54.5%*,i,i,i
COc1ccc(C(c2c(O)nc(SC)n(C)c2=O)c2c(O)nc(SC)n(C)c2=O)cc1O,i,-7.35*,i,i,i,i,i,i,i
NC(N)=NC1=NC(=O)/C(=C/c2ccccc2-n2cccn2)S1,i,i,i,i,i,nt,nt,nt,nt
Cn1c(SCC(=O)Nc2cccc(F)c2)nc2c(c1=O)SCC2,i,-8.77*,i,i,i,i,i,i,i

# Screening results as filed in PubChem BioAssay.
